Reference: ChEMBL document CHEMBL3259728, “Design, synthesis and biological evaluation of some novel substituted quinazolines as antitumor agents” (2014)

Columns and labels:
Assay type in all cases: functional
[1] = Growth inhibition of human BT549 cells assessed as cell growth at 10^-5 M after 48 hrs by SRB assay; conditions: BT-549, 48 h, read-out: Activity
How it was run: (§1)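 Five-dose NCI panel protocol. Each dose (10^-4 to 10^-8 M, 10-fold steps) was given as 48 h continuous exposure, and protein was measured by SRB staining. Percentage growth at each level is [(Ti−Tz)/(C−Tz)]×100, where Tz is time-zero absorbance and C is untreated control.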

[2] = Growth inhibition of human OVCAR8 cells assessed as cell growth at 10^-8 M after 48 hrs by SRB assay; conditions: OVCAR-8, 48 h, read-out: Activity
[3] = Growth inhibition of human UACC62 cells assessed as cell growth at 10^-8 M after 48 hrs by SRB assay; conditions: UACC-62, 48 h, read-out: Activity
[4] = test system: CAKI-1; assay: Growth inhibition of human CAKI-1 cells assessed as cell growth at 10^-5 M after 48 hrs by SRB assay; conditions: CAKI-1, 48 h, read-out: Activity; how it was run: as §1
[5] = test system: HOP-62; assay: Growth inhibition of human HOP62 cells assessed as cell growth at 10^-5 M after 48 hrs by SRB assay; conditions: HOP-62, 48 h, read-out: Activity
[6] = test system: M14; assay: Growth inhibition of human M14 cells assessed as cell growth at 10^-6 M after 48 hrs by SRB assay; conditions: M14, 48 h, read-out: Activity
[7] = Growth inhibition of human HCT15 cells assessed as cell growth at 10^-6 M after 48 hrs by SRB assay; conditions: HCT-15, 48 h, read-out: Activity
[8] = test system: NCI-H226; assay: Growth inhibition of human NCI-H226 cells assessed as cell growth at 10^-6 M after 48 hrs by SRB assay; conditions: NCI-H226, 48 h, read-out: Activity
[9] = Growth inhibition of human UO31 cells assessed as cell growth at 10^-7 M after 48 hrs by SRB assay; conditions: UO-31, 48 h, read-out: Activity
[10] = Growth inhibition of human RXF393 cells assessed as cell growth at 10^-8 M after 48 hrs by SRB assay; conditions: RXF 393, 48 h, read-out: Activity
[11] = test system: A498; assay: Growth inhibition of human A498 cells assessed as cell growth at 10^-8 M after 48 hrs by SRB assay; conditions: A498, 48 h, read-out: Activity; how it was run: as §1
[12] = test system: ACHN; assay: Cytotoxicity against human ACHN cells after 48 hrs by SRB assay
How it was run: (§2)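 NCI 60-cell-line panel of human tumour lines from nine cancer types. Continuous 48 h exposure at five 10-fold dilutions from 10^-4 to 10^-8 M, with 5-FU as positive control. SRB protein stain read spectrophotometrically at time zero, untreated control and each concentration. GI50, TGI and LC50 were derived from the [(Ti−Tz)/(C−Tz)]×100 growth relations, and out-of-range values are given as > or < the tested limits.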

[13] = Cytotoxicity against human OVCAR3 cells after 48 hrs by SRB assay; conditions: OVCAR-3, 48 h; how it was run: as §2
[14] = Growth inhibition of human HCC2998 cells assessed as cell growth at 10^-6 M after 48 hrs by SRB assay; conditions: HCC 2998, 48 h, read-out: Activity
[15] = Growth inhibition of human EKVX cells assessed as cell growth at 10^-8 M after 48 hrs by SRB assay; conditions: read-out: Activity
[16] = test system: SN12C; assay: Cytotoxicity against human SN12C cells after 48 hrs by SRB assay; how it was run: as §2
[17] = test system: T47D; assay: Cytotoxicity against human T47D cells after 48 hrs by SRB assay
How it was run: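 NCI 60-cell-line panel, 48 h continuous exposure to five 10-fold dilutions from 10^-4 to 10^-8 M. SRB protein staining was read spectrophotometrically, with time-zero, untreated-control and treated absorbances. GI50, TGI and LC50 were derived from the percentage-growth formulas. Values outside the tested range are expressed as more or less than the maximum or minimum concentration.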

[18] = Growth inhibition of human HOP92 cells assessed as cell growth at 10^-6 M after 48 hrs by SRB assay; conditions: HOP-92, 48 h, read-out: Activity
[19] = test system: ACHN; assay: Growth inhibition of human ACHN cells assessed as cell growth at 10^-7 M after 48 hrs by SRB assay; conditions: read-out: Activity; how it was run: as §1
[20] = test system: SK-OV-3; assay: Growth inhibition of human SKOV3 cells assessed as cell growth at 10^-7 M after 48 hrs by SRB assay; conditions: SK-OV-3, 48 h, read-out: Activity
[21] = Growth inhibition of human UACC257 cells assessed as cell growth at 10^-7 M after 48 hrs by SRB assay; conditions: UACC-257, 48 h, read-out: Activity
[22] = Growth inhibition of human Hs578T cells assessed as cell growth at 10^-8 M after 48 hrs by SRB assay; conditions: Hs-578T, read-out: Activity
[23] = test system: MDA-MB-231; assay: Growth inhibition of human MDA-MB-231 cells assessed as cell growth at 10^-8 M after 48 hrs by SRB assay; conditions: MDA-MB-231, 48 h, read-out: Activity
[24] = test system: SN12C; assay: Growth inhibition of human SN12C cells assessed as cell growth at 10^-8 M after 48 hrs by SRB assay; conditions: read-out: Activity
[25] = test system: NCI-H226; assay: Cytotoxicity against human NCI-H226 cells after 48 hrs by SRB assay; conditions: NCI-H226, 48 h; how it was run: as §2
[26] = test system: SR; assay: Cytotoxicity against human SR cells after 48 hrs by SRB assay; how it was run: as §2
[27] = test system: T47D; assay: Growth inhibition of human T47D cells assessed as cell growth at 10^-4 M after 48 hrs by SRB assay; conditions: read-out: Activity
[28] = Growth inhibition of human UO31 cells assessed as cell growth at 10^-4 M after 48 hrs by SRB assay; conditions: UO-31, 48 h, read-out: Activity
[29] = test system: SK-OV-3; assay: Growth inhibition of human SKOV3 cells assessed as cell growth at 10^-4 M after 48 hrs by SRB assay; conditions: SK-OV-3, 48 h, read-out: Activity
[30] = read-out: LC50 (the source's name)
[31] = read-out: pLC50 (the source's name) (converted)

Cc1ccc(-c2nc3ccc(Cl)cc3c(=O)n2/N=C/c2ccccc2)cc1
growth at 10 µM [1]: 90%
growth at 0.01 µM [2]: 101%
growth at 0.01 µM [3]: 93%
growth at 10 µM [4]: 38%
growth at 10 µM [5]: 36%
growth at 1 µM [6]: 97%
growth at 1 µM [7]: 93%
growth at 1 µM [8]: 79%
growth at 0.1 µM [9]: 60%
growth at 0.01 µM [10]: 97%
growth at 0.01 µM [11]: 88%
GI50 ([12]; read-out: GI50): 0.627 µM
CC50 [12, 30]: > 100 µM
TGI ([12]; read-out: TGI): > 100 µM
GI50 ([12]; read-out: pGI50 (converted)): 0.631 µM
CC50 [12, 31]: > 100 µM
TGI ([12]; read-out: pTGI): > 100 µM
GI50 ([13]; read-out: GI50): 5.44 µM
CC50 [13, 30]: > 100 µM
TGI ([13]; read-out: TGI): > 100 µM
GI50 ([13]; read-out: pGI50 (converted)): 5.5 µM
CC50 [13, 31]: > 100 µM
TGI ([13]; read-out: pTGI): > 100 µM
growth at 1 µM [14]: 96%
growth at 0.01 µM [15]: 92%
GI50 ([16]; read-out: GI50): 11.8 µM
CC50 [16, 30]: > 100 µM
TGI ([16]; read-out: TGI): > 100 µM
GI50 ([16]; read-out: pGI50 (converted)): 11.7 µM
CC50 [16, 31]: > 100 µM
TGI ([16]; read-out: pTGI): > 100 µM
GI50 ([17]; read-out: GI50): 3.82 µM
CC50 [17, 30]: > 100 µM
TGI ([17]; read-out: TGI): > 100 µM
GI50 ([17]; read-out: pGI50 (converted)): 3.8 µM
CC50 [17, 31]: > 100 µM
TGI ([17]; read-out: pTGI): > 100 µM
growth at 1 µM [18]: 85%
growth at 0.1 µM [19]: 88%
growth at 0.1 µM [20]: 97%
growth at 0.1 µM [21]: 99%
growth at 0.01 µM [22]: 87%
growth at 0.01 µM [23]: 108%
growth at 0.01 µM [24]: 104%
GI50 ([25]; read-out: GI50): 5.14 µM
CC50 [25, 30]: > 100 µM
TGI ([25]; read-out: TGI): > 100 µM
GI50 ([25]; read-out: pGI50 (converted)): 5.13 µM
CC50 [25, 31]: > 100 µM
TGI ([25]; read-out: pTGI): > 100 µM
GI50 ([26]; read-out: GI50): > 100 µM
CC50 [26, 30]: > 100 µM
TGI ([26]; read-out: TGI): > 100 µM
GI50 ([26]; read-out: pGI50 (converted)): > 100 µM
CC50 [26, 31]: > 100 µM
TGI ([26]; read-out: pTGI): > 100 µM
growth at 100 µM [27]: 14%
growth at 100 µM [28]: 39%
growth at 100 µM [29]: -37%
